Experimental data from ChEMBL document CHEMBL4196081, “Synthesis and antimycobacterial activity of 1-(β-d-Ribofuranosyl)-4-coumarinyloxymethyl- / -coumarinyl-1,2,3-triazole” (Eur J Med Chem, 2018).
Values after ≈ are worked out from the molar mass of the structure shown. Active and inactive are the calls of the source. The calls are words filed in the database; no cut-off is given here.

Legend:
[1] = test system: Mycobacterium tuberculosis; assay: Ratio of MBC to MIC for Mycobacterium tuberculosis H37Rv; type: functional
[2] = test system: Mycobacterium tuberculosis; assay: Bactericidal activity against Mycobacterium tuberculosis H37Rv after 4 weeks by MABA; type: functional; details: 672 h
[3] = test system: Mycobacterium tuberculosis; assay: Antimycobacterial activity against MDR Mycobacterium tuberculosis isolate 591 after 15 days by MABA; type: functional; details: isolate 591, 360 h
Outline: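 MABA in 7H9 medium on MDR clinical isolate 591: filtered single-cell suspension, 1 × 10^6 cells per well with drug dilutions, aerobic 37 °C; 0.02 % resazurin added on day 15, overnight 37 °C. MIC = lowest concentration preventing blue-to-pink change. Triplicate; medium+inoculum and medium-only controls.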

[4] = test system: Mycobacterium tuberculosis; assay: Antimycobacterial activity against Mycobacterium tuberculosis H37Rv after 10 days by MABA; type: functional; details: 240 h
Outline: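 MABA in 7H9 medium: log-phase culture passed through 8 µm filter, density set by OD600 and McFarland standards, 1 × 10^6 cells per well with drug dilutions; aerobic incubation 37 °C 10 days, then 0.02 % resazurin, overnight 37 °C. MIC = lowest concentration preventing blue-to-pink change. Triplicate; medium+inoculum and medium-only controls.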

[5] = Cytotoxicity against human THP1 cells assessed as cell viability at 9.36 ug/ml after 48 hrs by MTT assay relative to control; type: cell-based; details: THP-1 cells, read-out: Activity
Outline: (§1)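 THP-1 cells (human monocytic line) seeded at 10^4 per well and adhered with phorbol myristate acetate (20 ng/mL). Then given fresh RPMI with 10% foetal calf serum and 2 mM L-glutamine, plus compound by serial double dilution (4.68–150 µg/mL), with DMSO and no-DMSO controls. Incubated 24 or 48 h at 37 °C, 5% CO2. MTT added for 4 h, formazan dissolved in DMSO, A540 read, percentage survival calculated.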

[6] = Cytotoxicity against human THP1 cells assessed as cell viability at 4.68 ug/ml after 48 hrs by MTT assay relative to control; type: cell-based; details: THP-1 cells, read-out: Activity; outline: as §1
THP-1 = assay: Cytotoxicity against human THP1 cells assessed as growth inhibition after 24 to 48 hrs by MTT assay; type: cell-based; outline: as §1
[7] = Cytotoxicity against human THP1 cells assessed as cell viability at 18.72 ug/ml after 24 hrs by MTT assay relative to control; type: cell-based; details: THP-1 cells, read-out: Activity; outline: as §1
[8] = Cytotoxicity against human THP1 cells assessed as cell viability at 37.48 ug/ml after 24 hrs by MTT assay relative to control; type: cell-based; details: THP-1 cells, read-out: Activity; outline: as §1
[9] = Cytotoxicity against human THP1 cells assessed as cell viability at 150 ug/ml after 24 hrs by MTT assay relative to control; type: cell-based; details: THP-1 cells, read-out: Activity; outline: as §1
[10] = Selectivity index, ratio of IC50 for cytotoxicity against human THP1 cells to MIC for Mycobacterium tuberculosis H37Rv; type: toxicity, cell-based; details: THP-1 cells, read-out: Selectivity Index
Outline: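 THP-1 cells, 10^4/well, adhered with PMA 20 ng/mL, in RPMI with 10 % FCS and 2 mM L-glutamine; exposed to 4.68–150 µg/mL for 24 and 48 h at 37 °C, 5 % CO2; MTT 4 h, formazan in DMSO, A540. Index = THP-1 IC50 divided by H37Rv MABA MIC.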

[11] = Cytotoxicity against human THP1 cells assessed as cell viability at 18.72 ug/ml after 48 hrs by MTT assay relative to control; type: cell-based; details: THP-1 cells, read-out: Activity; outline: as §1
[12] = Cytotoxicity against human THP1 cells assessed as cell viability at 37.48 ug/ml after 48 hrs by MTT assay relative to control; type: cell-based; details: THP-1 cells, read-out: Activity; outline: as §1
[13] = Cytotoxicity against human THP1 cells assessed as cell viability at 9.36 ug/ml after 24 hrs by MTT assay relative to control; type: cell-based; details: THP-1 cells, read-out: Activity; outline: as §1
[14] = Cytotoxicity against human THP1 cells assessed as cell viability at 75 ug/ml after 48 hrs by MTT assay relative to control; type: cell-based; details: THP-1 cells, read-out: Activity; outline: as §1
[15] = Cytotoxicity against human THP1 cells assessed as cell viability at 150 ug/ml after 48 hrs by MTT assay relative to control; type: cell-based; details: THP-1 cells, read-out: Activity; outline: as §1
[16] = Cytotoxicity against human THP1 cells assessed as cell viability at 4.68 ug/ml after 24 hrs by MTT assay relative to control; type: cell-based; details: THP-1 cells, read-out: Activity; outline: as §1
[17] = Cytotoxicity against human THP1 cells assessed as cell viability at 75 ug/ml after 24 hrs by MTT assay relative to control; type: cell-based; details: THP-1 cells, read-out: Activity; outline: as §1
[18] = biological target: DNA gyrase subunit B (Escherichia coli) (UniProt P0AES6); assay: Inhibition of Escherichia coli DNA gyrase-B at 0.66 to 100 uM using relaxed pUC19 DNA as substrate after 1 hr by bromophenol blue dye based agarose gel electrophoresis method
Outline: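 E. coli DNA gyrase, 1 unit, with 0.3 µg relaxed pUC19 plasmid in 1X gyrase assay buffer. Compound added as 0.2 µL from 100 µM stock; ciprofloxacin positive control, DMSO solvent control. Incubated 37 °C for 1 h, stopped with 50% glycerol/0.25% bromophenol blue. Run on 1% agarose in 0.5X TBE pH 8.3, 16 h at 30 mA, ethidium bromide stained, UV visualised for supercoiling.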

[19] = test system: Mycobacterium tuberculosis; assay: Potency index, ratio of streptomycin MIC to compound MIC for antimycobacterial activity against MDR Mycobacterium tuberculosis isolate 591; type: functional
[20] = test system: Mycobacterium tuberculosis; assay: Potency index, ratio of isoniazid MIC to compound MIC for antimycobacterial activity against MDR Mycobacterium tuberculosis isolate 591; type: functional
[21] = test system: Mycobacterium tuberculosis; assay: Potency index, ratio of rifampicin MIC to compound MIC for antimycobacterial activity against MDR Mycobacterium tuberculosis isolate 591; type: functional
[22] = test system: Mycobacterium tuberculosis; assay: Potency index, ratio of ethambutol MIC to compound MIC for antimycobacterial activity against MDR Mycobacterium tuberculosis isolate 591; type: functional

Cc1cc(=O)oc2cc(OCc3cn([C@@H]4O[C@H](CO)[C@@H](O)[C@H]4O)nn3)c(Cl)cc12
Ratio [1]: 2
MBC [2]: 37.7 µM (≈ 16 µg/mL)
MIC [3]: 18.9 µM (≈ 8.01 µg/mL)
MIC [4]: 18.9 µM (≈ 8.01 µg/mL)

[H]/N=C(/N)N[C@H]1[C@H](O)[C@@H](O)[C@H](O[C@@H]2O[C@@H](C)[C@](O)(C=O)[C@H]2O[C@@H]2O[C@@H](CO)[C@H](O)[C@@H](O)[C@@H]2NC)[C@@H](N/C(N)=N\[H])[C@@H]1O [STREPTOMYCIN]
viability at 48 h, 9.36 ug/ml [5]: 86%
viability at 48 h, 4.68 ug/ml [6]: 90%
IC50 (THP-1): > 258 µM
viability at 24 h, 18.72 ug/ml [7]: 98%
viability at 24 h, 37.48 ug/ml [8]: 89%
viability at 24 h, 150 ug/ml [9]: 75%
selectivity ratio [10]: 600
viability at 48 h, 18.72 ug/ml [11]: 84%
viability at 48 h, 37.48 ug/ml [12]: 77%
viability at 24 h, 9.36 ug/ml [13]: 99%
viability at 48 h, 75 ug/ml [14]: 69%
viability at 48 h, 150 ug/ml [15]: 55%
viability at 24 h, 4.68 ug/ml [16]: 100%
viability at 24 h, 75 ug/ml [17]: 80%
MIC [3]: 69 µM (≈ 40.1 µg/mL)
MIC [4]: 0.43 µM (≈ 0.25 µg/mL)

Cc1cc(=O)oc2cc(-c3cn([C@@H]4O[C@H](CO)[C@@H](O)[C@H]4O)nn3)c(Cl)cc12
MIC [3]: 25.4 µM (≈ 10 µg/mL)
MIC [4]: 30.5 µM (≈ 12 µg/mL)

CC[C@@H](CO)NCCN[C@@H](CC)CO [ETHAMBUTOL]
MIC [3]: 73.4 µM (≈ 15 µg/mL)
MIC [4]: 9.7 µM (≈ 1.98 µg/mL)

Cc1cc(=O)oc2cc(-c3cn([C@@H]4O[C@H](COC(=O)c5ccccc5)[C@@H](OC(=O)c5ccccc5)[C@H]4OC(=O)c4ccccc4)nn3)ccc12
Ratio [1]: 2.25
MBC [2]: 26.8 µM (≈ 18 µg/mL)
MIC [3]: 29.8 µM (≈ 20 µg/mL)
MIC [4]: 11.9 µM (≈ 7.99 µg/mL)

O=C(OC[C@H]1O[C@@H](n2cc(-c3ccc4c(-c5ccccc5)cc(=O)oc4c3)nn2)[C@H](OC(=O)c2ccccc2)[C@@H]1OC(=O)c1ccccc1)c1ccccc1
Ratio [1]: 2.25
MBC [2]: 24.5 µM (≈ 18 µg/mL)
MIC [3]: 13.6 µM (≈ 9.98 µg/mL)
MIC [4]: 10.9 µM (≈ 8 µg/mL)

O=C(O)c1cn(C2CC2)c2cc(N3CCNCC3)c(F)cc2c1=O
inhibition [18]: Active

Cc1cc(=O)oc2cc(OCc3cn([C@@H]4O[C@H](COC(=O)c5ccccc5)[C@@H](OC(=O)c5ccccc5)[C@H]4OC(=O)c4ccccc4)nn3)ccc12
Ratio [1]: 2
MBC [2]: 17.1 µM (≈ 12 µg/mL)
MIC [3]: 11.4 µM (≈ 8 µg/mL)
MIC [4]: 8.5 µM (≈ 5.96 µg/mL)

O=C(OC[C@H]1O[C@@H](n2cc(COc3ccc4c(-c5ccccc5)cc(=O)oc4c3)nn2)[C@H](OC(=O)c2ccccc2)[C@@H]1OC(=O)c1ccccc1)c1ccccc1
viability at 48 h, 9.36 ug/ml [5]: 93%
Ratio [19]: 7 - 420
viability at 48 h, 4.68 ug/ml [6]: 95%
IC50 (THP-1): > 196 µM
Ratio [1]: 2
viability at 24 h, 18.72 ug/ml [7]: 97%
viability at 24 h, 37.48 ug/ml [8]: 81%
Ratio [20]: 7 - 420
viability at 24 h, 150 ug/ml [9]: 66%
selectivity ratio [10]: 37.6
viability at 48 h, 18.72 ug/ml [11]: 84%
viability at 48 h, 37.48 ug/ml [12]: 74%
Ratio [21]: 7 - 420
viability at 24 h, 9.36 ug/ml [13]: 100%
MBC [2]: 10.5 µM (≈ 8.02 µg/mL)
viability at 48 h, 75 ug/ml [14]: 70%
viability at 48 h, 150 ug/ml [15]: 64%
viability at 24 h, 4.68 ug/ml [16]: 100%
viability at 24 h, 75 ug/ml [17]: 81%
MIC [3]: 5.2 µM (≈ 3.97 µg/mL)
Ratio [22]: 7 - 420
MIC [4]: 5.2 µM (≈ 3.97 µg/mL)
